The source of these data is ChEMBL document CHEMBL1154588, “Evaluation of triazolamers as active site inhibitors of HIV-1 protease” (Bioorg Med Chem Lett, 2009).

Bounds are passed on as bounds.

Chain of Protease (Q9YQ12 whole entry): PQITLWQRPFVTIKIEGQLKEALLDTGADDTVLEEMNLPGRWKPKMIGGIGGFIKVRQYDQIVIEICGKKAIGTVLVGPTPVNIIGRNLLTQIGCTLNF

This test concerns the target Protease (Human immunodeficiency virus 1, UniProt Q9YQ12). The experiment in a line: Inhibition of HIV1 protease by FRET-based assay. In outline: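 HIV-1 protease activity was read out by a FRET-based protease assay, following a previously described method. Triazolamer solutions were made up in 10% DMSO in aqueous buffer for the assay.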
As a reminder, the IC50 is the concentration that inhibits the measured activity by half. For the compound `CC(C)[C@@H](c1cn([C@@H](Cc2ccccc2)c2cn([C@@H](Cc3ccccc3)c3cn([C@H](c4cn([C@H](C)c5ccccc5)nn4)C(C)C)nn3)nn2)nn1)n1cc(CCc2ccccc2)nn1`, the IC50 was found to be 101 µM. The same measure, in the same setting: the value for `C[C@H](c1ccccc1)n1cc([C@H](Cc2ccccc2)n2cc([C@H](Cc3ccccc3)n3cc([C@@H](N)Cc4ccccc4)nn3)nn2)nn1` was 78 µM; that for `CC(C)[C@H](N)c1cn([C@@H](Cc2ccccc2)c2cn([C@@H](Cc3ccccc3)c3cn([C@H](C)c4ccccc4)nn3)nn2)nn1` was 129 µM. For orientation: Ki means the equilibrium dissociation constant of an inhibitor or competing ligand from its target. A higher Ki goes with weaker binding. With `CNC(=O)[C@H](C(C)C)n1cc([C@H](Cc2ccccc2)n2cc([C@H](Cc3ccccc3)n3cc([C@@H](N)C(C)C)nn3)nn2)nn1`, the IC50 was > 500 µM and the Ki is 500 µM.

For the compound `C[C@H](c1ccccc1)n1cc([C@H](Cc2ccccc2)n2cc([C@H](Cc3ccccc3)n3cc([C@H](Cc4ccccc4)n4cc([C@@H](N)Cc5ccccc5)nn4)nn3)nn2)nn1`, the IC50 came to 29 µM and the Ki was 25 µM. In the case of `CNC(=O)[C@H](Cc1ccccc1)n1cc([C@H](Cc2ccccc2)n2cc([C@H](Cc3ccccc3)n3cc([C@H](Cc4ccccc4)n4cc([C@@H](N)Cc5ccccc5)nn4)nn3)nn2)nn1`, the IC50 was determined as 72 µM. `CC(C)[C@H](N)c1cn([C@@H](Cc2ccccc2)c2cn([C@@H](Cc3ccccc3)c3cn([C@H](c4cn([C@H](C)c5ccccc5)nn4)C(C)C)nn3)nn2)nn1` gave an IC50 of 60 µM. Still for that read-out and setting: with `CC(C)[C@H](N)c1cn([C@H](c2cn([C@@H](Cc3ccccc3)c3cn([C@H](c4cn([C@H](C)c5ccccc5)nn4)C(C)C)nn3)nn2)C(C)C)nn1` the figure was 131 µM. For `NCCNC(=O)[C@H](Cc1ccccc1)n1cc([C@H](Cc2ccccc2)n2cc([C@H](Cc3ccccc3)n3cc([C@H](Cc4ccccc4)n4cc([C@@H](N)Cc5ccccc5)nn4)nn3)nn2)nn1`, the IC50 came to 25 µM and the affinity corresponds to a Ki of 25 µM.

In the case of `CNC(=O)[C@H](C(C)C)n1cc([C@H](Cc2ccccc2)n2cc([C@H](Cc3ccccc3)n3cc([C@H](C)N)nn3)nn2)nn1`, the IC50 was > 500 µM and the Ki came to 500 µM.
